In publication PMC3619423 (Experimental eye research, 2013):
“Also recorded” adds a separate entry of the source. No end group written: not given here.

Tests used:
[1] = system: bovine lens extracts (outer cortical, inner cortical, nuclear); test: MCA-62-70 hydrolytic activity in regions of bovine lens; type: biochemical; conditions: 1 mg protein extract, 37 °C
Summary of the method: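 Decapsulated bovine lenses stirred at 4 °C in 50 mM sodium phosphate, 150 mM NaCl, pH 7.2, dissolving outer cortex (about a third of wet weight), then inner cortex (about a third); remaining nucleus homogenised. Each fraction centrifuged 30,000 × g, 30 min; supernatant (1 mg protein) incubated with 25 μg MCA-62-70, 2 h, 37 °C; fluorescence read before and after (ex 326, em 398 nm).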

[2] = system: human lens extracts (cortical, nuclear); test: MCA-62-70 hydrolytic activity in human lenses of different age; type: biochemical; conditions: for total protease activity (MCA-62-70 hydrolyzed): water-soluble proteins
Summary of the method: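 Cortical and nuclear regions of frozen young, middle-aged and old human lenses separated by dissection; water-soluble extracts (1 mg protein) incubated with 25 μg MCA-62-70 substrate, 2 h, 37 °C. Fluorescence read before and after (ex 326, em 398 nm). Amount hydrolysed taken from a standard curve of trypsin-digested substrate; average ± SE of four independent experiments; one-way ANOVA with Tukey's test.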

[3] = bovine lens extract containing 5 mg protein; conditions: 37 °C, up to 16 h
[4] = system: peptidase-rich fraction of bovine lens extract
[5] = system: bovine lens protease-rich fraction; test: Hydrolysis of MCA-62-70 substrate by lens protease in the presence of inhibitors; type: biochemical; conditions: for inhibition of MCA-62-70 hydrolysis: pre-incubated 30 min at 37 °C
[6] = system: Arg-MCA hydrolyzing activity (aminopeptidase activity); test: Arg-MCA hydrolysis; type: biochemical, bovine
protease-rich human = conditions: 37 °C, up to 5 h
[7] = bovine, 37 °C

Molecule: MCA-SEVRSDRD[Lys(Dnp)]RR-NH2 [MCA-62-70]
- enzymatic activity (MCA-62-70 hydrolysis) ([1]; bovine lens inner cortex): 0.10 ± 0.01 nmoles/hr/mg protein
- enzymatic activity (MCA-62-70 hydrolysis) ([1]; bovine lens nuclear region): 0.04 ± 0.003 nmoles/hr/mg protein
- enzymatic activity (MCA-62-70 hydrolysis) ([1]; bovine lens outer cortical region): 0.58 ± 0.04 nmoles/hr/mg protein
- share of total lens enzymatic activity in the cortical region ([2]; human lens cortical region, all age groups): ~90%
- total protease activity (MCA-62-70 hydrolyzed) ([2]; middle-aged (40 ± 2 years) human lenses): 7.26 ± 0.83 n moles/h
- total protease activity (MCA-62-70 hydrolyzed) ([2]; older (60 ± 2 years) human lenses): 5.49 ± 0.29 nmol/h
- total protease activity (MCA-62-70 hydrolyzed) ([2]; young (20 ± 2 years) human lenses): 8.84 ± 0.96 nmol/h

Molecule: Succinyl-ISEVRSDRDK-Biotin
- fragment found [3]: αA-61-65; also recorded: αA-61-66

Molecule: RPPGFSPFR [bradykinin, Bradykinin]
- hydrolysis after 2 h [4]: complete hydrolysis
- slowing of hydrolysis rate versus peptide incubated alone [4]: 40%

Molecule: NC(=O)CI [Iodoacetamide]
- Relative activity (%) [5]: 97%

Molecule: O=C(O)CN(CCOCCOCCN(CC(=O)O)CC(=O)O)CC(=O)O [EGTA, ethylene glycol tetraacetic acid]
- inhibition of MCA-62-70 hydrolysis ([5]; concentration not given): 50%

Molecule: CC(C)C[C@H](NC(=O)[C@@H](O)[C@H](N)Cc1ccccc1)C(=O)O [Bestatin, reference compound]
- inhibition of Arg-MCA hydrolyzing activity (aminopeptidase activity) ([6]; protease preparation treated with bestatin): complete inhibition

Molecule: O=c1oc(Cl)c(Cl)c2ccccc12 [3,4-DCI]
- inhibition of MCA-62-70 hydrolysis ([5]; 500 μM): up to 85%

Molecule: α-crystallin: bovine lens α-crystallin, molecular chaperone protein added to the peptidase incubations
- increase of Arg-MCA hydrolysis by peptidase-rich bovine lens fraction ([6]; addition of 12.5 nmoles α-crystallin, data not shown): ~4 fold

Molecule: MCA-SEVRSDRD[Lys(Dnp)]RR-NH2
- fragment found (protease-rich human): MCA-62-68 (MCA-SEVRSDR); also recorded: MCA-62-65 (MCA-SEVR); also recorded: MCA-62-66 (MCA-SEVRS), major

Molecule: Succinyl-DVKHFSPEDK-Biotin
- fragment found [3]: αA-76-78; also recorded: αA-76-80; also recorded: αA-76-82, major

Molecule: SDRDKFVIFLDVKHF
- not cleaved [7]: αA-66-80 was not hydrolyzed

Molecule: O=C(O)CN(CCN(CC(=O)O)CC(=O)O)CC(=O)O [EDTA, ethylene diamine tetraacetic acid]
- inhibition of MCA-62-70 hydrolysis ([5]; concentration not given): 50%
